Published values pooled from the literature.
Lines come from different studies, so protocols differ.
Observed: microbial growth

CC1(C)S[C@@H]2[C@H](NC(=O)[C@H](N)c3ccccc3)C(=O)N2[C@H]1C(=O)O
MIC (Acinetobacter baumannii; broth dilution; ATCC19606): > 64 µg/mL

CNC(C)C1CCC(N)C(OC2C(N)CC(N)C(OC3OCC(C)(O)C(NC)C3O)C2O)O1 (stereo not shown)
MIC (Proteus mirabilis; broth dilution): 2 µg/mL

CCCCCCC#Cc1cncc(-c2nnc(SCc3cc(C(F)(F)F)cc(C(F)(F)F)c3)n2CCCN)c1
MIC (Acinetobacter baumannii; broth dilution; ATCC17978): 32 µg/mL

O=C1O[C@H]2[C@@H]3OC(=O)c4cc(O)c(O)c(O)c4-c4c(O)c(O)c5oc(=O)c6c(c(O)c(O)c7oc(=O)c4c5c76)-c4c(cc(O)c(O)c4O)C(=O)OC[C@H]3OC(O)[C@@H]2OC(=O)c2cc(O)c(O)c(O)c2-c2c1cc(O)c(O)c2O (mixture of isomers)
MIC (Streptococcus gordonii; broth dilution; 24 h): 100 µg/mL

CC[C@H]1OC(=O)[C@H](C)[C@@H](O[C@H]2C[C@@](C)(OC)[C@@H](O)[C@H](C)O2)[C@H](C)[C@@H](O[C@@H]2O[C@H](C)C[C@H](N(C)C)[C@H]2O)[C@](C)(O)C[C@@H](C)CN(C)[C@H](C)[C@@H](O)[C@]1(C)O
MIC (Acinetobacter baumannii; broth dilution; ATCCBAA1605): 16 µg/mL

C[C@@H]1O[C@@H](OC[C@H]2O[C@@H](Oc3c(-c4ccc(O)c(O)c4)oc4cc(O)cc(O)c4c3=O)[C@H](O)[C@@H](O)[C@@H]2O)[C@H](O)[C@H](O)[C@H]1O
MIC (Streptococcus gordonii; broth dilution; 24 h): 200 µg/mL

CCCCCCCCCCCC[N+](C)(C)Cc1ccccc1
MIC (Acinetobacter baumannii; ATCC17978): 63 µM

CCCCCCC#Cc1cncc(-c2nnc(SCc3ccc([N+](=O)[O-])cc3)n2CCCN)c1
MIC (Acinetobacter baumannii; broth dilution; ATCC17978): 64 µg/mL

CC1(C)S[C@@H]2[C@H](NC(=O)[C@H](N)c3ccc(O)cc3)C(=O)N2[C@H]1C(=O)O
MIC (Acinetobacter baumannii; broth dilution; ATCCBAA1605): > 64 µg/mL

O=c1oc2c(O)c(O)cc3c(=O)oc4c(O)c(O)cc1c4c23
MIC (Streptococcus gordonii; broth dilution; 24 h): 100 µg/mL
